Measured values reported in ChEMBL document CHEMBL1152650, “Synthesis and in vitro evaluation of pteridine analogues as monoamine oxidase B and nitric oxide synthase inhibitors” (Bioorg Med Chem, 2009).

Key:
[1] = Inhibition of MAOB from baboon liver by spectrophotometry; design: species or system Papio hamadryas
Outline: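 Mitochondrial fraction of baboon liver (no MAO-A activity, so no clorgyline), 0.15 mg protein/mL in 100 mM sodium phosphate pH 7.4. Substrate MMTP 50 µM, 4% DMSO final. Incubated 37 °C for 10 min, then stopped with perchloric acid and centrifuged. MMDP+ read at 420 nm. At least eight concentrations over 3 orders of magnitude; IC50 from sigmoidal fit, mean ± SEM of duplicates.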

[2] = Inhibition of NOS in Sprague-Dawley rat brain homogenate assessed as conversion of oxy-hemoglobin to met-hemoglobin; type: tissue-based
Outline: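 Brain of male Sprague-Dawley rat homogenised in HEPES/sucrose/EDTA/DTT with protease inhibitors and PMSF; the 12,000g supernatant is the enzyme source. Mix holds 500 µM HEPES, 250 µM CaCl2, homogenate from 2.36 mg tissue and 5% DMSO. Pre-incubated 3 min at 37 °C, then started with oxyHb 1.09 µM, NADPH 100 µM and L-arginine 100 µM. Scanned 390–430 nm every 10 s for 10 min; metHb taken as A401−A411. IC50 from rate versus log concentration.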

[3] = Inhibition of recombinant NOS from rat brain
Rattus norvegicus = organism: Rattus norvegicus; experiment: Ratio of IC50 for aminoguanidine to IC50 for drug for NOS in Sprague-Dawley rat brain homogenate; type: tissue-based
Papio hamadryas [4] = organism: Papio hamadryas; experiment: Inhibition of MAOB from baboon liver at 30 uM by spectrophotometry
Papio hamadryas [5] = organism: Papio hamadryas; experiment: Inhibition of MAOB from baboon liver at 100 uM by spectrophotometry
[6] = target: T1, Amine oxidase [flavin-containing] B (Mus musculus, UniProt Q8BW75); experiment: Inhibition of mouse brain MAOB
T1 sequence (Q8BW75 whole entry): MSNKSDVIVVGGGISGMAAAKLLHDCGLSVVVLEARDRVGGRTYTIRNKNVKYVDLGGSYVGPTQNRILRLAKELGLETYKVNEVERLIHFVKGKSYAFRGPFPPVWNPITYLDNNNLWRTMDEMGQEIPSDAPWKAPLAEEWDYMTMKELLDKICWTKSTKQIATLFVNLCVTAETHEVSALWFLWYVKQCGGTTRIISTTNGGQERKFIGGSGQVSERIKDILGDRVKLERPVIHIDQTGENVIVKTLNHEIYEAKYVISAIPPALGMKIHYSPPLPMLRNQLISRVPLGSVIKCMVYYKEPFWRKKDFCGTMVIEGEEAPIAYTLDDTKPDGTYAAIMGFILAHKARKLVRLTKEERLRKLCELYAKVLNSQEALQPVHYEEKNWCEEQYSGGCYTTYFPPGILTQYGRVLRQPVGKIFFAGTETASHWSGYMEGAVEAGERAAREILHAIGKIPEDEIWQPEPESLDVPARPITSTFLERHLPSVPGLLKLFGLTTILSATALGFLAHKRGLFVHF

Compound	IC50 [1] [µM]	Ki [1] [nM]	IC50 [2] [µM]	further results
Cn1c(N)c(/N=C/C=C/c2ccccc2)c(=O)n(C)c1=O	12.1	6960	–	–
Cn1c(=O)c2nc(-c3cccc(Cl)c3)cnc2n(C)c1=O	4.89	2820	–	–
Cn1c(N)c(/N=C/c2cccc(Cl)c2)c(=O)n(C)c1=O	7.03	4060	6970	–
Nc1nc(N)c2c(n1)NCC(c1ccccc1)N2 (configuration not stated)	–	–	–	IC50 [3]: 6 µM
Cn1c(=O)c2nc(/C=C/c3cccc(Cl)c3)cnc2n(C)c1=O	0.314	181	1060	–
Cn1c(N)c(/N=C/c2ccccc2)c(=O)n(C)c1=O	–	–	467	Ratio IC50 (Rattus norvegicus): 23; inhibition (Papio hamadryas [4]): 17.8%
Cn1c(=O)c2nc(-c3ccccc3)cnc2n(C)c1=O	–	–	443	Ratio IC50 (Rattus norvegicus): 23; inhibition (Papio hamadryas [5]): 12.2%
Cn1c(=O)c2c(nc(/C=C/c3cccc(Cl)c3)n2C)n(C)c1=O	–	–	–	Ki [6]: 100 nM
Cn1c(N)c(/N=C/C=C/c2cccc(Cl)c2)c(=O)n(C)c1=O	0.602	348	577	–
C[C@H](O)[C@H](O)C1CNc2nc(N)nc(N)c2N1 (some centres not stated)	–	–	–	Ki [3]: 13 nM
